Reference: PubChem BioAssay AID504789 (Broad Institute, 2011)
Results filed as inconclusive are left out. The source made the active and inactive calls.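 How the source made its calls: active means compound whose fitted half-maximal dose lies within ten times its top tested dose in every test run, killing cells; inconclusive means test runs disagree, or a run gives an unclear call; inactive means every test run inactive.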

Columns and labels:
[1] = cytotoxicity in control HMLE_sh_eGFP cells, dose response, counter-screen for breast cancer stem cell project, cell-based, luminescence, dry powder, set 7 (AID 504789); details: HMLE_sh_eGFP viability, CellTiter-Glo luminescence, 72 h; at 19.5 µM (top of the series)
How it was run: (§1)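 Assay system: HMLE_sh_eGFP control cell line (HMLE cells with shRNA against eGFP); Input: 2000 cells per well; Timing: compound exposure approximately 70–74 h at 37 °C; Technique: ATP luminescence with CellTiter-Glo diluted 1:3 in PBS; Control set: DMSO neutral control and 160 µM puromycin positive control, every plate.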

[2] = tested on: HMLE_sh_eGFP viability, CellTiter-Glo luminescence, 72 h; assay: as above
How it was run: as §1

## COc1cc(OC(C)C)ccc1/C=C/C(=O)NC1=NCCS1
[1]
  activity change, negative = cytotoxicity: 25% (inactive)

## O=C(O)COc1ccc(Cl)cc1Cl
[1]
  activity change, negative = cytotoxicity: -6.56% (inactive)

## CC(C)c1ccc(/C=C\C(=O)NC2=NCCS2)cc1
[1]
  activity change, negative = cytotoxicity: -12.1% (inactive)

## COc1cccc2c1C(=O)c1c(O)c3c(c(O)c1C2=O)C[C@@](O)(C(=O)CO)C[C@@H]3OC1C[C@H](N)[C@H](O)[C@H](C)O1 (some centres not stated)
[2]
  AC50: 0.068 µM

## CC(C)c1ccc(/C=C/C(=O)n2ccc(-c3ccc[nH]3)n2)cc1
[2]
  AC50: 10.7 µM

## Cc1ccnc(NCc2ccc(C(=O)Nc3nc(C)cs3)o2)c1
[1]
  activity change, negative = cytotoxicity: -1.56% (inactive)

## Cc1csc(NC(=O)c2ccc(COc3cccc(OC(F)(F)F)c3)o2)n1
[2]
  AC50: 3.01 µM

## O=C(COc1ccc(Cl)cc1Cl)NC1=NCCS1
[1]
  activity change, negative = cytotoxicity: -6.79% (inactive)

## Cc1csc(NC(=O)c2ccc(COc3cccnc3)o2)n1
[1]
  activity change, negative = cytotoxicity: 17.4% (inactive)

## O=C(c1ccc(COc2ccccc2)o1)N1CC(F)(F)C1
[1]
  activity change, negative = cytotoxicity: 13.3% (inactive)

## N#Cc1ccccc1/C=C/C(=O)NC1=NCCS1
[1]
  activity change, negative = cytotoxicity: 5.88% (inactive)

## CC(C)c1ccc(C#CC(=O)NC2=NCCS2)cc1
[1]
  activity change, negative = cytotoxicity: 6.05% (inactive)

## Cc1cccc(NCc2ccc(C(=O)Nc3nc(C)cs3)o2)n1
[2]
  AC50: 21.9 µM

## Cc1csc(NC(=O)c2cccc(CNc3ccccn3)c2)n1
[1]
  activity change, negative = cytotoxicity: -7.38% (inactive)

## Cc1csc(NC(=O)c2ccc(COc3ncccc3F)o2)n1
[1]
  activity change, negative = cytotoxicity: -4.8% (inactive)

## Cc1cccc(NCc2cccc(C(=O)Nc3nc(C)cs3)c2)n1
[2]
  AC50: 25 µM

## CC(C)c1ccc(/C=C/C(=O)N2CC(F)(F)C2)cc1
[1]
  activity change, negative = cytotoxicity: 11.1% (inactive)

## Cc1csc(NC(=O)c2cccc(COc3ccccc3F)c2)n1
[2]
  AC50: 12.4 µM

## O=C(COc1c(Cl)cc(Cl)cc1Cl)N/N=C/c1ccc[nH]1
[1]
  activity change, negative = cytotoxicity: 17.5% (inactive)

## O=C(COc1ccc(Cl)cc1Cl)N/N=C/c1ccccc1
[1]
  activity change, negative = cytotoxicity: 11.1% (inactive)

## Cc1cccc(OCc2cccc(C(=O)Nc3nc(C)cs3)c2)c1
[2]
  AC50: 11.9 µM

## CN(C)C(=N)N=C(N)N
[1]
  activity change, negative = cytotoxicity: 15.9% (inactive)

## Cc1csc(NC(=O)c2cccc(COc3cccc(Cl)c3)c2)n1
[2]
  AC50: 3.87 µM

## O=C(COc1ccc(Cl)cc1Cl)Nc1nccs1
[1]
  activity change, negative = cytotoxicity: 0.602% (inactive)

## CCc1ccc(/C=C/C(=O)NC2=NCCS2)cn1
[1]
  activity change, negative = cytotoxicity: -2.79% (inactive)

## N#Cc1cccc(/C=C/C(=O)NC2=NCCS2)c1
[1]
  activity change, negative = cytotoxicity: -7.41% (inactive)

## COc1cc(C(C)C)ccc1/C=C/C(=O)NC1=NCCS1
[1]
  activity change, negative = cytotoxicity: 10.3% (inactive)

## Cc1csc(NC(=O)c2cccc(COc3cccc(F)c3)c2)n1
[2]
  AC50: 2.2 µM

## O=C(COc1ccc(Cl)cc1Cl)n1ccc(-c2ccc[nH]2)n1
[1]
  activity change, negative = cytotoxicity: 27.2% (inactive)

## O=C(c1ccc(COc2ccccc2)o1)n1ccc(-c2ccc[nH]2)n1
[1]
  activity change, negative = cytotoxicity: 10.5% (inactive)

## Cc1cccc(/C=C/C(=O)NC2=NCCS2)c1
[1]
  activity change, negative = cytotoxicity: 23.8% (inactive)

## Cc1csc(NC(=O)c2ccc(CNc3ncccc3F)o2)n1
[1]
  activity change, negative = cytotoxicity: 3.58% (inactive)
